Published values of several laboratories.
Each line is one published result; the experiments were not run side by side.
Organism: Klebsiella pneumoniae
Effect on: microbial growth

Compound	technique	strain	time	MIC
CN(C)[C@@H]1C(O)=C(C(N)=O)C(=O)[C@@]2(O)C(O)=C3C(=O)c4c(O)cccc4[C@@](C)(O)[C@H]3C[C@@H]12	broth dilution	ATCC27736	16 h	3.1 µM
C[C@@H](O)[C@H]1C(=O)N2C(C(=O)O)=C(S[C@@H]3CN[C@H](C(=O)N(C)C)C3)[C@H](C)[C@H]12	broth dilution	ATCC700603		2 µg/mL
CCCCCCCCCCCC[N+](C)(C)Cc1ccccc1		ATCC4352		8 µM
CN(C)c1ccc(O)c2c1C[C@H]1C[C@H]3[C@H](N(C)C)C(O)=C(C(N)=O)C(=O)[C@@]3(O)C(O)=C1C2=O	broth dilution	ATCC43816		1 µg/mL
CCCCCCCCN=c1ccn(CCCCCCCCCCn2ccc(=NCCCCCCCC)cc2)cc1		ATCC4352		0.5 µM
CN(C)c1cc(NC(=O)CNC(C)(C)C)c(O)c2c1C[C@H]1C[C@H]3[C@H](N(C)C)C(O)=C(C(N)=O)C(=O)[C@@]3(O)C(O)=C1C2=O	broth dilution	ATCC43816		< 0.5 µg/mL
CC1(C)S[C@@H]2[C@H](NC(=O)[C@H](N)c3ccccc3)C(=O)N2[C@H]1C(=O)O	broth dilution	ATCC43816		172 µM
C[C@H]1[C@H](NC(=O)/C(=N\OC(C)(C)C(=O)O)c2csc(N)n2)C(=O)N1S(=O)(=O)O	broth dilution	ATCC13883		0.0625 µg/mL
CCN1CCN(C(=O)N[C@@H](C(=O)N[C@@H]2C(=O)N3[C@@H]2SC(C)(C)[C@@H]3C(=O)O)c2ccccc2)C(=O)C1=O	broth dilution	ATCC43816		4 µg/mL
CCCCCCC#Cc1cncc(-c2nnc(SCc3cc([N+](=O)[O-])cc([N+](=O)[O-])c3)n2C2CCNCC2)c1	broth dilution	DSM30104		> 64 µg/mL
[H]/N=C(/N)N[C@H]1[C@H](O)[C@@H](O)[C@H](O[C@@H]2O[C@@H](C)[C@](O)(C=O)[C@H]2O[C@@H]2O[C@@H](CO)[C@H](O)[C@@H](O)[C@@H]2NC)[C@@H](N/C(N)=N\[H])[C@@H]1O	broth dilution	ATCC700603		> 512 µg/mL
Cc1cc(NS(=O)(=O)c2ccc(N)cc2)no1	broth dilution	ATCC43816		64 µg/mL
CC[C@H]1OC(=O)[C@H](C)[C@@H](O[C@H]2C[C@@](C)(OC)[C@@H](O)[C@H](C)O2)[C@H](C)[C@@H](O[C@@H]2O[C@H](C)C[C@H](N(C)C)[C@H]2O)[C@](C)(O)C[C@@H](C)CN(C)[C@H](C)[C@@H](O)[C@]1(C)O	broth dilution	ATCC13883		1 µg/mL
CCCCCCC#Cc1cncc(-c2nnc(SCc3ccc([N+](=O)[O-])cc3)n2CCCN)c1	broth dilution	DSM30104		> 64 µg/mL
C[C@@H](O)[C@H]1C(=O)N2C(C(=O)O)=C(S[C@@H]3CN[C@H](C(=O)N(C)C)C3)[C@H](C)[C@H]12	broth dilution	ATCC43816		< 0.5 µg/mL
CC1(C)S[C@@H]2[C@H](NC(=O)[C@H](N)c3ccccc3)C(=O)N2[C@H]1C(=O)O	broth dilution	ATCC700603		8 µg/mL
CCCCCCC#Cc1cncc(-c2nnc(SCc3ccc(Cl)cc3)n2CCCN)c1	broth dilution	DSM30104		32 µg/mL
CC1(C)S[C@@H]2[C@H](NC(=O)[C@H](N)c3ccccc3)C(=O)N2[C@H]1C(=O)O	broth dilution	ATCC13883		> 64 µg/mL
CCCCCCC#Cc1cncc(-c2nnc(SCc3cc(C(F)(F)F)cc(C(F)(F)F)c3)n2CCCN)c1	broth dilution	DSM30104		32 to 64 µg/mL
C[C@H]1[C@H](NC(=O)/C(=N\OC(C)(C)C(=O)O)c2csc(N)n2)C(=O)N1S(=O)(=O)O	broth dilution	ATCC43816		< 0.5 µg/mL
CO/N=C(\C(=O)N[C@@H]1C(=O)N2C(C(=O)O)=CCS[C@H]12)c1csc(N)n1	broth dilution	ATCC13883		0.125 µg/mL
